From ChEMBL document CHEMBL1140989, “Synthesis, penetrability and intracellular targeting of fluorescein-tagged peptoids and peptide-peptoid hybrids” (Bioorg Med Chem, 2009)
Square brackets hold non-standard residues; d marks the D form. Peptide text beside a SMILES is read from it. * marks the point of attachment. X1 = O=C(O)c1cc(C(=O)*)ccc1-c1c2ccc(=O)cc-2oc2cc(O)ccc12; Gly(N-(CH2)6NH2) = NCCCCCCNCC(=O)O; Ahx = NCCCCCC(=O)O

Tests used:
Format in all cases: cell-based
K562 = test: Cytotoxicity against human K562 cells after 24 hrs by MTT assay; details: k562, 24 h
Summary of the method: (§1)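 Cells kept in 10 µM peptoid in medium. Viability read by MTT 24 h after compound addition, absorbance at 570 nm.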

L929 = test: Cytotoxicity against mouse L929 cells after 24 hrs by MTT assay; details: l929, 24 h; summary of the method: as §1
HeLa = test: Cytotoxicity against human HeLa cells after 24 hrs by MTT assay; summary of the method: as §1

Measured: Activity

NCCCCCCN(CC(N)=O)C(=O)CN(CCCCCCN)C(=O)CN(CCCCCCN)C(=O)CCCCCNC(=O)c1ccc(-c2c3ccc(=O)cc-3oc3cc(O)ccc23)c(C(=O)O)c1
Non-toxic: all assays above

NCCCCCCN(CC(N)=O)C(=O)CN(CCCCCCN)C(=O)CN(CCCCCCN)C(=O)CN(CCCCCCN)C(=O)CN(CCCCCCN)C(=O)CCCCCNC(=O)c1ccc(-c2c3ccc(=O)cc-3oc3cc(O)ccc23)c(C(=O)O)c1
Non-toxic: all assays above

NCCCCCCN(CC(N)=O)C(=O)CN(CCCCCCN)C(=O)CN(CCCCCCN)C(=O)CN(CCCCCCN)C(=O)CN(CCCCCCN)C(=O)CN(CCCCCCN)C(=O)CN(CCCCCCN)C(=O)CCCCCNC(=O)c1ccc(-c2c3ccc(=O)cc-3oc3cc(O)ccc23)c(C(=O)O)c1 ({X1-Ahx}-[Gly(N-(CH2)6NH2)][Gly(N-(CH2)6NH2)][Gly(N-(CH2)6NH2)][Gly(N-(CH2)6NH2)][Gly(N-(CH2)6NH2)][Gly(N-(CH2)6NH2)][Gly(N-(CH2)6NH2)]-NH2)
Non-toxic: all assays above

NCCCCCCN(CC(N)=O)C(=O)CCCCCNC(=O)c1ccc(-c2c3ccc(=O)cc-3oc3cc(O)ccc23)c(C(=O)O)c1
Non-toxic: all assays above
